ChEMBL document CHEMBL5344476, “Development of Hsp90 C-terminal inhibitors with noviomimetics that manifest anti-proliferative activities” (RSC Med Chem, 2024)
Calls of active or inactive are those of the source. No cut-off for these calls is given here.

What was measured:
MDA-MB-231 = assay: Antiproliferative activity against human MDA-MB-231 cells assessed as inhibition of cell growth incubated for 72 hrs by MTS assay; format: functional, cell-based; details: MDA-MB-231, 72 h
Outline: (§1)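 Cells were grown at 37°C under 5% CO₂: PC3 in RPMI-1640, MDA-MB-231 in DMEM, and SKBr3 in McCoy's. They were seeded at 2000 cells/well and left for 24 h, then exposed for 72 h to varying concentrations or vehicle (0.5% DMSO final). Viability was read by MTS/PES absorbance at 490 nm relative to control. IC50 came from concentration-response curves; values are means ± SD of two independent experiments.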

PC-3 = assay: Antiproliferative activity against human PC-3 cells assessed as inhibition of cell growth incubated for 72 hrs by MTS assay; format: functional, cell-based; details: PC-3, 72 h; outline: as §1
SK-BR-3 [1] = assay: Antiproliferative activity against human SK-BR-3 cells assessed as inhibition of cell growth incubated for 72 hrs by MTS assay; format: functional, cell-based; details: SK-BR-3, 72 h; outline: as §1
SK-BR-3 [2] = assay: Antiproliferative activity against human SK-BR-3 cells; format: functional, cell-based
Outline: as §1, with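 “They” for “Cells were grown at 37°C under 5% CO₂: PC3 in RPMI-1640, MDA-MB-231 in DMEM, and SKBr3 in McCoy's. They”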

SK-BR-3 [3] = assay: Effect on HSP90 independent beta-actin protein level in human SK-BR-3 cells at 0.1 to 10 uM incubated for 24 hrs by Western blot analysis; format: functional, cell-based; details: dose 0.1-10 µM
Outline: (§2)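 SKBr3 cells were seeded at 700,000/well and grown to ~80% confluency. They were treated for 24 h with compound or vehicle (1% DMSO), then lysed in Triton/SDS buffer with protease and phosphatase inhibitors. Protein (20 ug, BCA-normalized) was run on 10% SDS-PAGE and transferred to PVDF. Blots were probed overnight at 4°C with 1:1000 anti-HER2, Hsp70, Hsp90, Akt, CDK6 or β-actin, then detected by HRP secondary and ECL.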

[4] = biological target: T1, Heat shock protein HSP90 (Homo sapiens) (UniProt P07900+P08238); assay: Inhibition of C-terminal HSP90 in human SK-BR-3 cells at 0.1 to 10 uM incubated for 24 hrs by Western blot analysis; details: dose 0.1-10 µM
[5] = biological target: T1, Heat shock protein HSP90 (Homo sapiens); assay: Inhibition of C-terminal HSP90 in human SK-BR-3 cells assessed as reduction in HSR induction with constant Hsp70 level at 0.1 to 10 uM incubated for 24 hrs by Western blot analysis; format: cell-based; details: dose 0.1-10 µM; outline: as §2
[6] = biological target: T1, Heat shock protein HSP90 (Homo sapiens); assay: Inhibition of C-terminal HSP90 in human SK-BR-3 cells assessed as HER-2 degradation incubated for 24 hrs by Western blot analysis; format: cell-based; details: dose 0.1-10 µM; outline: as §2

| SMILES | IC50 (MDA-MB-231) [µM] | IC50 (PC-3) [µM] | IC50 (SK-BR-3 [1]) [µM] | IC50 (SK-BR-3 [2]) [µM] | inhibition [4] | inhibition [5] | inhibition [6] | Activity (SK-BR-3 [3]) |
| --- | --- | --- | --- | --- | --- | --- | --- | --- |
| COc1cccc(-c2cc(C(=O)NCCc3ccc(OC4CCC(C(F)(F)Oc5ccccc5)CC4)cc3-c3cccc(F)c3)ccc2OC)c1 (stereo unspecified) | > 50 | > 50 | > 50 |  |  |  |  |  |
| CC(C)=CCc1cc(C(=O)NCCc2ccc(OC3CCC(CCc4ccccc4)CC3)cc2-c2cccc(F)c2)ccc1O (stereo unspecified) | > 50 | > 50 | > 50 |  |  |  |  |  |
| COc1cccc(-c2cc(C(=O)NCCc3ccc(OC4CCC(C(=O)Nc5ccccc5)CC4)cc3-c3cccc(F)c3)ccc2OC)c1 (stereo unspecified) | > 50 | > 50 | > 50 |  |  |  |  |  |
| CC(C)=CCc1cc(C(=O)NCCc2ccc(OC3CCC(SCc4ccccc4)CC3)cc2-c2cccc(F)c2)ccc1O (stereo unspecified) | > 50 | > 50 | > 50 |  |  |  |  |  |
| COc1cccc(-c2cc(C(=O)NCCc3ccc(OC4CCN(Cc5ccccc5)CC4)cc3-c3cccc(F)c3)ccc2OC)c1 | > 50 | > 50 | > 50 |  |  |  |  |  |
| CC(=O)NCCc1ccc(OC2CCC(OCc3ccccc3)CC2)cc1-c1cccc(F)c1 (stereo unspecified) |  |  |  | > 50 |  |  |  |  |
| COc1cccc(-c2cc(C(=O)NCCc3ccc(OC4CCC(C(=O)Oc5ccccc5)CC4)cc3-c3cccc(F)c3)ccc2OC)c1 (stereo unspecified) | > 50 | > 50 | > 50 |  |  |  |  |  |
| COc1cccc(-c2cc(C(=O)NCCc3ccc(OC4CCOCC4)cc3-c3cccc(F)c3)ccc2OC)c1 | > 50 | > 50 | > 50 |  |  |  |  |  |
| COc1cccc(-c2cc(C(=O)NCCc3ccc(OC4CCC(CNc5ccccc5)CC4)cc3-c3cccc(F)c3)ccc2OC)c1 (stereo unspecified) | > 50 | > 50 | > 50 |  |  |  |  |  |
| COc1cccc(-c2cc(C(=O)NCCc3ccc(OC4CCCCC4)cc3-c3cccc(F)c3)ccc2OC)c1 | > 50 | > 50 | > 50 |  |  |  |  |  |
| CC(C)=CCc1cc(C(=O)NCCc2ccc(OC3CCC(Cc4ccccc4)CC3)cc2-c2cccc(F)c2)ccc1O (stereo unspecified) | > 50 | > 50 | > 50 |  |  |  |  |  |
| COc1cccc(-c2cc(C(=O)NCCc3ccc(OC4CCC(CCc5ccccc5)CC4)cc3-c3cccc(F)c3)ccc2OC)c1 (stereo unspecified) | > 50 | > 50 | > 50 |  |  |  |  |  |
| COc1cccc(-c2cc(C(=O)NCCc3ccc(OC4CCC(COc5ccccc5)CC4)cc3-c3cccc(F)c3)ccc2OC)c1 (stereo unspecified) | > 50 | > 50 | > 50 |  |  |  |  |  |
| COc1cccc(-c2cc(C(=O)NCCc3ccc(OC4CCC(CSc5ccccc5)CC4)cc3-c3cccc(F)c3)ccc2OC)c1 (stereo unspecified) | > 50 | > 50 | > 50 |  |  |  |  |  |
| CNC(=O)C1CCC(Oc2ccc(CCNC(=O)c3ccc(OC)c(-c4cccc(OC)c4)c3)c(-c3cccc(F)c3)c2)CC1 (stereo unspecified) | > 50 | > 50 | > 50 |  |  |  |  |  |

Further lines, with some results ahead:

| IC50 (MDA-MB-231) [µM] | IC50 (PC-3) [µM] | IC50 (SK-BR-3 [1]) [µM] | IC50 (SK-BR-3 [2]) [µM] | inhibition [4] | inhibition [5] | inhibition [6] | SMILES | Activity (SK-BR-3 [3]) |
| --- | --- | --- | --- | --- | --- | --- | --- | --- |
| > 50 | > 50 | > 50 |  |  |  |  | CCCC1CCC(Oc2ccc(CCNC(=O)c3ccc(OC)c(-c4cccc(OC)c4)c3)c(-c3cccc(F)c3)c2)CC1 (stereo unspecified) |  |
| 6.37 | 11 | 0.56 |  |  |  |  | CCCN1CCC(Oc2ccc(CCNC(=O)c3ccc(OC)c(-c4cccc(OC)c4)c3)c(-c3cccc(F)c3)c2)CC1 |  |
| > 50 | > 50 | > 50 |  |  |  |  | COc1cccc(-c2cc(C(=O)NCCc3ccc(OC4CCC(Cc5ccccc5)CC4)cc3-c3cccc(F)c3)ccc2OC)c1 (stereo unspecified) |  |
| 4.87 | 6.6 | 3.46 |  |  |  |  | COc1cccc(-c2cc(C(=O)NCCc3ccc(OC4CCN(C)CC4)cc3-c3cccc(F)c3)ccc2OC)c1 |  |
| 9.35 | 13.6 | 6.61 |  |  |  |  | COc1cccc(-c2cc(C(=O)NCCc3ccc(OC4CCN(C(C)C)CC4)cc3-c3cccc(F)c3)ccc2OC)c1 |  |
| > 50 | > 50 | > 50 |  |  |  |  | COc1cccc(-c2cc(C(=O)NCCc3ccc(OC4CCC(OCc5ccccc5)CC4)cc3-c3cccc(F)c3)ccc2OC)c1 (stereo unspecified) |  |
| > 50 | > 50 | > 50 |  |  |  |  | COC(=O)C1CCC(Oc2ccc(CCNC(=O)c3ccc(OC)c(-c4cccc(OC)c4)c3)c(-c3cccc(F)c3)c2)CC1 (stereo unspecified) |  |
| > 50 | > 50 | > 50 |  |  |  |  | COc1cccc(-c2cc(C(=O)NCCc3ccc(OC4CCC(SCc5ccccc5)CC4)cc3-c3cccc(F)c3)ccc2OC)c1 (stereo unspecified) |  |
| 8.46 | 13.5 | 6.6 |  |  |  |  | CCN1CCC(Oc2ccc(CCNC(=O)c3ccc(OC)c(-c4cccc(OC)c4)c3)c(-c3cccc(F)c3)c2)CC1 |  |
| 7.35 | 12.7 | 6.43 |  |  |  |  | C=CCN1CCC(Oc2ccc(CCNC(=O)c3ccc(OC)c(-c4cccc(OC)c4)c3)c(-c3cccc(F)c3)c2)CC1 |  |
| 35.1 | 8.07 | 15.3 |  |  |  |  | COc1cccc(-c2cc(C(=O)NCCc3ccc(OCCCB4OC(C)(C)C(C)(C)O4)cc3-c3cccc(F)c3)ccc2OC)c1 |  |
| 36.6 | 13.3 | 21.6 |  |  |  |  | COc1cccc(-c2cc(C(=O)NCCc3ccc(OCCCB(O)O)cc3-c3cccc(F)c3)ccc2OC)c1 |  |
| 3.29 | 3.08 | 0.9 |  | Active | Active | Dose-Dependent Effect | COc1cccc(-c2cc(C(=O)NCCc3ccc(OC4CCNCC4)cc3-c3cccc(F)c3)ccc2OC)c1 | inactive |
